These results are taken from ChEMBL document CHEMBL4390645, “Novel prenyloxy chalcones as potential leishmanicidal and trypanocidal agents: Design, synthesis and evaluation” (Eur J Med Chem, 2019).

The subject of series [1] is Leishmania major. Description: Antileishmanial activity against Leishmania major amastigotes. Type of series: functional, organism-based.
The subject of series [2] is Leishmania donovani. The series can be described thus: Antileishmanial activity against Leishmania donovani amastigotes. It counts as functional, organism-based.
The subject of series [3] is Leishmania mexicana. Description: Antileishmanial activity against Leishmania mexicana MNYC-BZ/62/M379 promastigotes assessed as metabolic inhibition at 10 ug/ml after 24 hrs by MTT assay relative to control. The note with it: MNYC-BZ/62/M379, 24 h. It counts as functional. The procedure, abridged: (§1)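 Stationary-phase (7-day) metacyclic promastigotes, 5 x 10^5 per well in 100 µL RPMI 1640 with 10% heat-inactivated FBS and penicillin-streptomycin. Compounds from 10 mg/mL DMSO stock, diluted in PBS. Screen at 10 µg/mL in triplicate; actives serially diluted from 20 µg/mL. 27°C, dark, 24 h, then MTT 24 h. SDS/HCl solubilization, A570 vs blank. IC50 by Probit. Amphotericin B reference.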

Series [4] relates to Trypanosoma cruzi. The series can be described thus: Antitrypanosomal activity against Trypanosoma cruzi MHOM/MX/1994/INC5 epimastigotes assessed as metabolic inhibition at 10 ug/ml after 24 hrs by MTT assay relative to control. Type of series: functional. The note with it: MHOM/MX/1994/INC5, 24 h. A general note: Tetrazolium dyes change colour on reduction, which living cells bring about.

Series [5] relates to Leishmania mexicana. The series can be described thus: Induction of morphological changes in Leishmania mexicana MNYC-BZ/62/M379 promastigotes assessed as rounded cells at 3 multiples of IC50 concentration and measured after 24 hrs by giemsa staining using light microscopic method. Type of series: functional, organism-based.
Series [6] relates to Leishmania mexicana. The series can be described thus: Antileishmanial activity against Leishmania mexicana MNYC-BZ/62/M379 promastigotes assessed as growth inhibition measured after 24 hrs by MTT assay. Type of series: functional, organism-based. The note with it: MNYC-BZ/62/M379, 24 h. In outline: as §1
A short description of series [7]: Cytotoxicity against mouse J774.A1 cells assessed as reduction in cell viability measured after 20 hrs by MTT assay. It counts as cell-based. In outline: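 J774A.1 macrophages, 5x10^4/well, preincubated 24 h at 37 °C, 5% CO2. Compounds at several concentrations in triplicate for 20 h, untreated cells as control. MTT added for 4 h, then 10% SDS/0.01N HCl, absorbance read. CC50 by Probit concentration-response.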

A short description of series [8]: Selectivity index, ratio of CC50 for mouse J774.A1 cells to IC50 for antileishmanial activity against Leishmania mexicana MNYC-BZ/62/M379 promastigotes. It counts as toxicity. The note with it: read-out: Ratio CC50/IC50. The procedure, abridged: (§2)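 SI = CC50 (J774A.1, 20 h MTT) divided by parasite IC50 (24 h MTT), both Probit-derived.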
In series [9] the test system is Leishmania mexicana. The series can be described thus: Induction of morphological changes in Leishmania mexicana MNYC-BZ/62/M379 promastigotes assessed as cell death at 3 multiples of IC50 concentration and measured after 24 hrs by giemsa staining using light microscopic method. It counts as functional, organism-based.
For series [10], the system named is Trypanosoma cruzi. Description: Antitrypanosomal activity against Trypanosoma cruzi MHOM/MX/1994/INC5 epimastigotes assessed as growth inhibition measured after 24 hrs by MTT assay. It counts as functional, organism-based. The settings on record: MHOM/MX/1994/INC5, 24 h.
Series [11] relates to Leishmania mexicana. Description: Induction of morphological changes in Leishmania mexicana MNYC-BZ/62/M379 promastigotes assessed as decrease in flagella length at 3 multiples of IC50 concentration and measured after 24 hrs by giemsa staining using light microscopic method. Type of series: functional, organism-based.
The test system of series [12] is Trypanosoma cruzi. Description: Induction of morphological changes in Trypanosoma cruzi MHOM/MX/1994/INC5 epimastigotes assessed as decrease in cell density measured after 24 hrs by giemsa staining using light microscopic method. It counts as functional, organism-based. The procedure, abridged: (§3)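 Parasites exposed 24 h to a range of compound concentrations, Giemsa-stained, examined by light microscopy at 100x for morphology and cell density.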

In series [13] the test system is Leishmania mexicana. The series can be described thus: Induction of morphological changes in Leishmania mexicana MNYC-BZ/62/M379 promastigotes assessed as decrease in cell density at 1.25 to 20 ug/ml measured after 24 hrs by giemsa staining using light microscopic method. It counts as functional, organism-based. The procedure, abridged: as §3
A short description of series [14]: Selectivity index, ratio of CC50 for mouse J774.A1 cells to IC50 for antitrypanosomal activity against Trypanosoma cruzi MHOM/MX/1994/INC5 epimastigotes. It counts as toxicity. The settings on record: read-out: Ratio CC50/IC50. The procedure, abridged:
as §2

The test system of series [15] is Leishmania mexicana. The series can be described thus: Antileishmanial activity against Leishmania mexicana MNYC-BZ/62/M379 promastigotes assessed as metabolic inhibition at 0.5 ug/ml after 24 hrs by MTT assay relative to control. It counts as functional. The note with it: MNYC-BZ/62/M379, 24 h.

The source made the active and inactive calls. The rule behind the calls is not given here.

Regarding `CC(C)=CCC/C(C)=C/CC/C(C)=C/COc1ccccc1/C=C/C(=O)c1ccccc1`, the IC50 in [1] and in [2] was 1.4 to 88.8 µM in each case.
For `CC(C)=CCOc1ccccc1/C=C/C(=O)c1ccccc1`, the IC50 in series [1] and in series [2] was 1.4 to 88.8 µM each time.
For the compound `COc1cc(C(=O)/C=C/c2ccc(O)cc2)ccc1OCC=C(C)C`, the inhibition at 10 µg/mL in [3] was 4.6%; in series [4] it was 16.3%.
Take `COc1ccc(C(=O)/C=C/c2ccc(OC/C=C(\C)CCC=C(C)C)c(OC)c2)cc1OC`: the inhibition at 10 µg/mL was 13.5% in series [3] and 22% in series [4].
Turning to `COc1cc(/C=C/C(=O)c2cc(OC)c(OC)c(OC)c2)ccc1OCC=C(C)C`, the result in [5], in series [9], in series [11] and in [13] was Active. Moreover, the figures for the inhibition at 10 µg/mL in series [3] and in series [4] were 71.3% and 84%, respectively. The IC50 in series [6] came out at 16.2 µM; in [10], 17.5 µM. For the same compound, the CC50 at 20 h in [7] stood at 1310 µM. In addition, the selectivity ratio in series [8] is 80.9; in series [14], 75.1. Besides, the Activity result in series [12] is “Dose-dependent effect”.
Turning to `COc1cc(/C=C/C(=O)c2ccc(OC/C=C(\C)CCC=C(C)C)c(OC)c2)ccc1OCC=C(C)C`, the values for the inhibition at 10 µg/mL in series [3] and in series [4] were -8% and 43.9%, respectively. The CC50 at 20 h in series [7] stood at 825 µM. In addition, the 50% inhibitory concentration (IC50) in series [10] amounted to 30.1 µM. In addition, in [14], the selectivity ratio was determined as 27.4.
For the compound `COc1ccc(C(=O)/C=C/c2ccc(OC/C=C(\C)CCC=C(C)C)c(OC)c2)cc1`, the inhibition at 10 µg/mL stood at 0.7% in [3] and 13.7% in [4].
The like results for `COc1cc(/C=C/C(=O)c2ccc(O)cc2)ccc1OC/C=C(\C)CCC=C(C)C` were, in that order, 17.6% and 20.4%.
In the case of `COc1ccc(/C=C/C(=O)c2ccc(OC/C=C(\C)CCC=C(C)C)c(OC)c2)cc1OC`, the inhibition at 10 µg/mL in [3] was 27.3%; in series [4] it was 28.3%.
Regarding `COc1ccc(/C=C/C(=O)c2ccc(OC/C=C(\C)CCC=C(C)C)cc2)cc1`, the IC50 in series [1] and in series [2] was 1.4 to 88.8 µM in each case.
Take `COc1ccc(C(=O)/C=C/c2ccc(OCC=C(C)C)c(OC)c2)cc1`: the inhibition at 10 µg/mL in [3] was determined as 25.5%; in series [4], 2.6%.
Turning to `C[C@@H]1[C@H](O)[C@@H](C)/C=C/C=C/C=C/C=C/C=C/C=C/C=C/[C@H](O[C@@H]2O[C@H](C)[C@@H](O)[C@H](N)[C@@H]2O)C[C@@H]2O[C@](O)(C[C@@H](O)C[C@@H](O)[C@H](O)CC[C@@H](O)C[C@@H](O)CC(=O)O[C@H]1C)C[C@H](O)[C@H]2C(=O)O` [AMPHOTERICIN B], the 50% inhibitory concentration (IC50) in series [6] stood at 0.28 µM. In addition, the cytotoxic concentration (CC50) at 20 h in series [7] worked out at 60.7 µM. The selectivity ratio in [8] came out at 216. The inhibition at 0.5 µg/mL in series [15] came to 99%.
As for `COc1ccc(/C=C/C(=O)c2ccc(OC/C=C(\C)CCC=C(C)C)c(OC)c2)cc1`, the figures for the inhibition at 10 µg/mL in [3] and in series [4] were 0% and -11.6%, respectively.
In the same order, the values of `COc1cc(C(=O)/C=C/c2ccc(OC/C=C(\C)CCC=C(C)C)c(OC)c2)ccc1OCC=C(C)C` are -3.2% and 33.2%.
In the same order, the values of `COc1ccc(/C=C/C(=O)c2ccc(OCC=C(C)C)c(OC)c2)cc1OC` are 15.6% and 25.3%.
Take `COc1cc(/C=C/C(=O)c2ccc(OC/C=C(\C)CCC=C(C)C)c(OC)c2)ccc1OC/C=C(\C)CCC=C(C)C`: the results for the inhibition at 10 µg/mL in series [3] and in series [4] were 1% and 45%, respectively. Besides, the cytotoxic concentration (CC50) at 20 h in series [7] turned out to be 1020 µM. In addition, in series [10], the IC50 was found to be 30.4 µM. Also, the selectivity ratio in series [14] amounted to 33.5.
With `COc1cc(C(=O)/C=C/c2cc(OC)c(OC)c(OC)c2)ccc1OCC=C(C)C`, the results for the inhibition at 10 µg/mL in [3] and in series [4] were 59.1% and 80.3%, respectively. Moreover, the IC50 in series [6] turned out to be 20.7 µM; in series [10], 17.8 µM. For the same compound, the half-maximal cytotoxic concentration (CC50) at 20 h in series [7] is 25.6 µM. In addition, the selectivity ratio in series [8] worked out at 1.24; in [14], 1.43.
For the compound `CC(C)=CCC/C(C)=C/CC/C(C)=C/COc1cccc(/C=C/C(=O)c2ccccc2)c1`, the 50% inhibitory concentration (IC50) in [1] and in [2] was 1.4 to 88.8 µM throughout.
With `COc1ccc(/C=C/C(=O)c2ccc(OCC=C(C)C)c(OC)c2)cc1`, the values for the inhibition at 10 µg/mL in [3] and in [4] were 1% and 7.9%, respectively.
The like results for `COc1cc(C(=O)/C=C/c2cc(OC)c(OC)c(OC)c2)ccc1OC/C=C(\C)CCC=C(C)C` were, in that order, 2.1% and -0.8%.
Take `COc1ccc(C(=O)/C=C/c2ccc(OCC=C(C)C)c(OC)c2)cc1OC`: the inhibition at 10 µg/mL turned out to be 48.3% in series [3] and 11.8% in [4]. The IC50 in series [6] was 31.8 µM. Also, in series [7], the half-maximal cytotoxic concentration (CC50) at 20 h came out at 1750 µM. Moreover, the selectivity ratio in [8] came out at 55.1.
With `CC(C)=CCOc1cccc(/C=C/C(=O)c2ccccc2)c1`, the 50% inhibitory concentration (IC50) in [1] and in series [2] was 1.4 to 88.8 µM throughout.
For the compound `CC(C)=CCC/C(C)=C/COc1ccccc1/C=C/C(=O)c1ccccc1`, the IC50 in series [1] and in series [2] was 1.4 to 88.8 µM each time.
In the case of `CC1CS(=O)(=O)CCN1/N=C/c1ccc([N+](=O)[O-])o1` (stereo not drawn) [NIFURTIMOX], the cytotoxic concentration (CC50) at 20 h in series [7] was 201 µM. Further, the half-inhibitory concentration (IC50) in series [10] was determined as 8.7 µM. Also, the selectivity ratio in series [14] stood at 23.1.
`COc1cc(/C=C/C(=O)c2ccc(OCC=C(C)C)c(OC)c2)ccc1OCC=C(C)C`: the inhibition at 10 µg/mL in [3] was determined as 3.9%; in series [4], 20%.
In the same order, the values of `COc1cc(/C=C/C(=O)c2ccc(O)cc2)ccc1OCC=C(C)C` are 17.7% and 23.8%.
On to `COc1cc(/C=C/C(=O)c2cc(OC)c(OC)c(OC)c2)ccc1OC/C=C(\C)CCC=C(C)C`, for which the inhibition at 10 µg/mL in series [3] amounted to 11.3%; in [4], 31.6%.
With `O=C(Cn1ccnc1[N+](=O)[O-])NCc1ccccc1` [BENZNIDAZOLE], the inhibition at 10 µg/mL in series [4] came to 77.4%. For the same compound, the half-maximal cytotoxic concentration (CC50) at 20 h in series [7] came to 352 µM. The half-inhibitory concentration (IC50) in series [10] was 42.3 µM.
As for `CC(C)=CCC/C(C)=C/COc1cccc(/C=C/C(=O)c2ccccc2)c1`, the IC50 in series [1] and in series [2] was 1.4 to 88.8 µM each time.
Consider `COc1cc(C(=O)/C=C/c2ccc(O)cc2)ccc1OC/C=C(\C)CCC=C(C)C`, for which the results for the inhibition at 10 µg/mL in [3] and in [4] were 4.9% and -5.5%, respectively.

The IC50 is the midpoint of a concentration-inhibition curve. As usually defined, the inhibition is the drop in the measured response relative to a control, in per cent. Broadly, the CC50 is the concentration that lowers cell viability or growth by half.
